L major viab = Leishmania major promastigote growth inhibition, primary screen | Leishmania major promastigotes, resazurin fluorescence viability | inhibition, % at 10 µM | actives 9% (n = 200,000) | AID 1063, 2008; in the data active means inhibition above about 50%;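 further: promastigotes grown with compound for 44 hours at 28 °C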
T cruzi repl = inhibitors of intracellular T. cruzi growth, primary screen, luminescence, NIH3T3 host cells; inhibition, % (concentration not given with the values); actives 1.4% (n = 300,000); T. cruzi beta-gal in NIH3T3, 90 h; AID 1885, 2009;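 active means mean inhibition across valid replicates above about 55%, limit read from the data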;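 further: signal also drops with host cell toxicity which is not excluded here; 0% = plate median of DMSO wells and 100% = zero luminescence signal; higher percent means less beta-gal luminescence so fewer parasites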
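Incubation – ≥90 h infection period, 3 h prior cell attachment · System – NIH/3T3 fibroblasts plus reporter T. cruzi · Doses – compound pinned at 50 nL/well, DMSO · Read-out basis – percent inhibition of parasite-derived β-gal signal · Signal – luminescent β-galactosidase signal after 60 min lysis · Also added – 5000 T. cruzi trypomastigotes/well · Medium – Low-serum DMEM with 2% FBS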
NLRP3 yeast inh = NALP3 inflammasome inhibitors in reconstituted yeast, primary screen, luminescence, uHTS | Yeast reconstituted NLRP3/ASC/caspase-1, beta-gal luminescence, 24 h | inhibition, % at 10 µM | actives 0.39% (n = 330,000);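 active means inhibition of 50% or more; inactive means inhibition below 50%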;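 further: plate controls were induced DMSO wells for no effect and uninduced yeast grown without galactose for full effect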
Calb FLC = C. albicans growth inhibition with fluconazole, primary screen, CaCi-2 strain, Alamar Blue fluorescence; actives 0.57% (n = 300,000); AID 1979, 2009; C. albicans CaCi-2 + fluconazole, 48 h; growth inhibition, % (test concentration not listed);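 active means growth inhibition above about 58% in most replicates, limit read from the data, passing the limit was not always enough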;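 further: all wells also contain fluconazole at 8 µg/ml as a sub-toxic cotreatment; 0% = median of DMSO wells and 100% = median of geldanamycin control wells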
NALP1 yeast inh = NALP1 inflammasome inhibitors in reconstituted yeast, colorimetric, S. cerevisiae, triplicate retest; S. cerevisiae NALP1/ASC/caspase-1 growth, X-gal OD620, 72 h; actives 0.61% (n = 280,000); inhibition, % at 10 µM; AID 2071, 2009; in the data active means inhibition mostly above about 24%, no sharp cut-off; inactive means mostly below about 32%
PolyA inhibitor = polyadenylation inhibitors in yeast reporter cells, primary screen, luminescence, S. cerevisiae; S. cerevisiae SKY197-pL101 polyadenylation reporter, beta-gal luminescence; efflux-impaired pdr1/pdr3 knockout yeast; score 100 = 6 SD above DMSO; activity score, % at 12 µM; actives 0.02% (n = 300,000); AID 1875, 2009;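 active means lowest replicate activity score at least 50, where 100 means six control SD above control mean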;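 further: yeast exposed to compound for 9 h at 30 °C; higher score means more reporter readthrough which indicates perturbed polyadenylation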
Numbers without * were called inactive. This excerpt belongs to a sample that is enriched for hits.

For CCc1ccc2oc(-c3cc(N=Cc4cccc(OC)c4O)ccc3O)nc2c1 the results were L major viab 2.7, T cruzi repl 64.2*, NLRP3 yeast inh 0.9, Calb FLC -19.2, NALP1 yeast inh 26.4 and PolyA inhibitor -9.4.
For O=C(CCl)N1CCN(CC(=O)N2CCCC2)CC1 the results were T cruzi repl -9.8, NLRP3 yeast inh 10.9, Calb FLC 4.2, NALP1 yeast inh 28.3 and PolyA inhibitor 10.7.
Screening COCCCn1c(SCc2cccc(C(F)(F)F)c2)nc2cc(OC)c(OC)cc2c1=N returned L major viab 28.1, T cruzi repl 57.7*, NLRP3 yeast inh -2.6, Calb FLC 18.2, NALP1 yeast inh -2.6 and PolyA inhibitor 1.2.
For CN(c1ccccc1)S(=O)(=O)c1ccc(C(=O)OCC(=O)N2CCOCC2)cc1 the results were L major viab -7.7, T cruzi repl -9.8, NLRP3 yeast inh -13.6, Calb FLC -7.9, NALP1 yeast inh -3.5 and PolyA inhibitor 17.4.
`O=C(NCCS(=O)(=O)N1CCN(c2ccccc2F)CC1)c1cccc(Br)c1` gave T cruzi repl 5.0, NLRP3 yeast inh 16.6, Calb FLC 2.2, NALP1 yeast inh -1.2 and PolyA inhibitor -2.7.
`Cc1cccc(CN2CCc3c([nH]c4ccccc34)C2)c1` gave T cruzi repl 16.3, NLRP3 yeast inh -3.8, Calb FLC -6.2, NALP1 yeast inh 17.7 and PolyA inhibitor 10.5.
Screening COc1ccc(N2C(=NC(=O)C3CCCCC3)SC3CS(=O)(=O)CC32)c(OC)c1 (stereo not given) returned T cruzi repl 16.1, NLRP3 yeast inh 16.0, Calb FLC 6.6, NALP1 yeast inh -12.3 and PolyA inhibitor -3.1.
For Cc1ccc(C(C(=O)Nc2ccc3c(c2)OCO3)N(C)C(=O)Cc2c[nH]c3ccccc23)cc1 (stereo not given) the results were L major viab 69.6*, T cruzi repl 34.1, NLRP3 yeast inh 10.5, Calb FLC 19.9, NALP1 yeast inh 25.8 and PolyA inhibitor 8.9.
`Oc1c(CN2CCN(c3ccccc3)CC2)cc(Br)c2cccnc12` gave T cruzi repl 52.3, Calb FLC 101.6*, NALP1 yeast inh 8.3 and PolyA inhibitor -3.4.
For Nc1c2c(nc3ccccc13)CSCC2 the results were T cruzi repl 54.7*, NLRP3 yeast inh -3.3, Calb FLC -13.0 and PolyA inhibitor 10.9.
CC1CCCC(C)N1C(=O)COC(=O)c1cc(S(=O)(=O)N2CCOCC2)ccc1Cl (stereo not given) was read as T cruzi repl 9.5, NLRP3 yeast inh -3.0, Calb FLC -5.6 and PolyA inhibitor 5.5.
Screening CN(CC(=O)Nc1ccc(OC(F)(F)F)cc1)S(=O)(=O)c1cnc[nH]1 returned T cruzi repl -0.6, NLRP3 yeast inh 16.7, Calb FLC -1.2, NALP1 yeast inh 29.8 and PolyA inhibitor 19.6.
`O=C(Oc1ccc(C(=S)N2CCOCC2)cc1)c1cccc([N+](=O)[O-])c1` gave T cruzi repl -8.7, NLRP3 yeast inh 17.5, Calb FLC -7.0, NALP1 yeast inh -2.4 and PolyA inhibitor -7.6.
Screening Cc1ccc(OCC(=O)N2CCC(N3CCCCCC3)CC2)cc1 returned L major viab 86.9*, T cruzi repl -14.1, NLRP3 yeast inh 23.5, Calb FLC -13.2, NALP1 yeast inh 38.0 and PolyA inhibitor 0.9.
Cc1cccc(OCCN2CSC(=S)N(C)C2)c1 was read as L major viab 99.6*, T cruzi repl 10.8, NLRP3 yeast inh 49.5, Calb FLC -1.2, NALP1 yeast inh -8.4 and PolyA inhibitor 8.8.
`Cc1cc(N2CCCC2)nc2ccc(NC(=S)NC(C)C)cc12` gave L major viab 99.4*, T cruzi repl 20.2, NLRP3 yeast inh 22.5, Calb FLC -6.8, NALP1 yeast inh 13.0 and PolyA inhibitor -20.3.
`CCOc1ccc(/C(O)=C2/C(=O)C(=O)N(c3ccccn3)C2c2ccc(F)cc2)c(C)c1` (stereo not given) gave T cruzi repl 1.8, NLRP3 yeast inh 8.0, Calb FLC 10.4, NALP1 yeast inh -4.2 and PolyA inhibitor 17.4.
CC(C)(C)C(=O)NC(=S)Nc1sc2c(c1C#N)CCCCC2 was read as L major viab 12.1, T cruzi repl 25.6, NLRP3 yeast inh 13.8, Calb FLC -2.1, NALP1 yeast inh 15.0 and PolyA inhibitor -11.0.
CCN(CC)CCNC(=O)c1ccc(NC(=O)/C=C/c2cc(OC)c(OC)c(OC)c2)cc1 was read as L major viab 11.2, T cruzi repl -6.3, NLRP3 yeast inh 6.4, Calb FLC 66.1*, NALP1 yeast inh 18.4 and PolyA inhibitor 20.7.
Screening O=C(CCOc1ccccc1)Nc1ccc(Cl)c(S(=O)(=O)N2CCOCC2)c1 returned NLRP3 yeast inh 24.4.
For CCOC(=O)N1CCc2c(sc(NC(=O)c3ccc(S(=O)(=O)N4CCCC4)cc3)c2C#N)C1 the results were L major viab 57.3*, T cruzi repl -4.1, NLRP3 yeast inh -2.9, Calb FLC 6.2, NALP1 yeast inh -4.3 and PolyA inhibitor 16.3.
For O=C(NNc1c2ccccc2nc2ccccc12)c1cccc(O)c1 the results were L major viab 89.8*, T cruzi repl -12.2, NLRP3 yeast inh 20.5, Calb FLC 41.2, NALP1 yeast inh 21.1 and PolyA inhibitor 0.5.
For Cc1ccc(NS(=O)(=O)c2ccc(NC(=O)C(C)Sc3ccc(Cl)cc3)cc2)c(C)c1 (stereo not given) the results were L major viab 91.7*, T cruzi repl 26.9, NLRP3 yeast inh -0.5, Calb FLC 12.1, NALP1 yeast inh 8.1 and PolyA inhibitor 7.0.
COc1cc(C(=O)OCc2ccc(C)cc2)cc(NC(=O)c2cccs2)c1OC was read as L major viab 54.5*, T cruzi repl -5.1, NLRP3 yeast inh -4.5, Calb FLC 4.9, NALP1 yeast inh 27.6 and PolyA inhibitor 11.6.
O=C1S/C(=C/c2ccc(N3CCOCC3)o2)C(=O)N1Cc1c(F)cccc1Cl was read as L major viab 84.8*, T cruzi repl 36.4, NLRP3 yeast inh 33.3, Calb FLC -7.7, NALP1 yeast inh 27.1 and PolyA inhibitor -53.6.
O=C(Cc1cc(=O)[nH][nH]1)N/N=C/C=C/c1ccccc1 was read as L major viab 72.5*, T cruzi repl -4.6, NLRP3 yeast inh 10.7, Calb FLC inconclusive, NALP1 yeast inh 1.5 and PolyA inhibitor -7.6.
O=C(CCC1CCCN(Cc2ccc3c(c2)OCCO3)C1)NCc1ccc(F)c(F)c1 (stereo not given) was read as L major viab 73.1*, T cruzi repl 61.8*, NLRP3 yeast inh -19.5, Calb FLC 2.6, NALP1 yeast inh 20.8 and PolyA inhibitor 13.9.
`CCOC(=O)N1CCN(Cc2cc(Cl)c3cccnc3c2O)CC1` gave L major viab 100.2*, T cruzi repl 44.4, NLRP3 yeast inh 35.6, Calb FLC 116.1*, NALP1 yeast inh 16.7 and PolyA inhibitor -31.5.
`S=c1[nH]nc(C2(c3ccccc3)CCCC2)o1` gave T cruzi repl 10.8, NLRP3 yeast inh 19.7, Calb FLC 2.2 and PolyA inhibitor 9.7.

Source: PubChem (several laboratories)
